In ChEMBL document CHEMBL4680218, “Design and synthesis of tripeptidyl furylketones as selective inhibitors against the β5 subunit of human 20S proteasome” (Eur J Med Chem, 2020) one finds inhibition and IC50 data, which are given here for twelve molecules.

Structures are written as SMILES. pIC50: −log10 of the molar value.

The target of one experiment is T1, Proteasome Macropain subunit MB1 (Homo sapiens) (UniProt P28074).
T1 sequence (whole entry): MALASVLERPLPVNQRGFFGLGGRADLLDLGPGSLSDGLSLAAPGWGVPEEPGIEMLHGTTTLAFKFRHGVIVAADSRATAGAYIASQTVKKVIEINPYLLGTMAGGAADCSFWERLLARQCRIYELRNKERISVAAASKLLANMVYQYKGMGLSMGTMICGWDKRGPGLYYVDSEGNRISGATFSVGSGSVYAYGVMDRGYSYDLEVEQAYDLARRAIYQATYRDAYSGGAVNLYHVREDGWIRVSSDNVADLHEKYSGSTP
Briefly: Inhibition of chymotrypsin-like activity of human 20S proteasome beta5 subunit at 50 uM using Suc-LLVY-Glo as substrate incubated for 2 hrs followed by substrate addition and measured for 10 mins by bioluminescent assay relative to control. The following applies: time 130.0 min. The method, boiled down:
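Human constitutive 20S proteasome (1 µg/mL) was incubated with compound for 2 h at 25 °C in 10 mM HEPES pH 7.6 with 1% DMSO final. Suc-LLVY-Glo substrate was then added, and luminescence was read over 10 min. Inhibition rate was calculated against the uninhibited signal.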
A word on the inhibition: it is how much of the control response was suppressed. The low end stands for a weak effect, the high end for a strong effect. As to `CC(C)C[C@H](NC(=O)[C@H](C)NC(=O)[C@H](Cc1ccccc1)NC(=O)OCc1ccccc1)C(=O)c1ccco1`, the inhibition was above 50%.
The same measure, in the same setting: with `CC(C)C[C@H](NC(=O)[C@H](Cc1ccc(O)cc1)NC(=O)[C@H](Cc1ccc(O)cc1)NC(=O)c1ccc(CO)cc1)C(=O)c1ccco1` the figure was above 50%; with `Cc1ccc(S(=O)(=O)N[C@@H](Cc2ccccc2)C(=O)N[C@@H](Cc2ccc(O)cc2)C(=O)N[C@@H](CC(C)C)C(=O)c2ccco2)cc1`, above 50%; with `COc1ccc(C[C@H](NC(=O)[C@H](Cc2ccccc2)NC(=O)c2ccccc2OC)C(=O)N[C@@H](CC(C)C)C(=O)c2ccco2)cc1`, above 50%.
Turning to `COC[C@H](NC(=O)[C@H](Cc1ccccc1)NC(=O)OCc1ccccc1)C(=O)N[C@@H](CC(C)C)C(=O)c1ccco1`, the inhibition was above 50%.
The same measure, in the same setting: next, `CC(C)C[C@H](NC(=O)[C@H](Cc1ccc(Cl)cc1)NC(=O)[C@H](Cc1ccccc1)NC(=O)OCc1ccccc1)C(=O)c1ccco1`: above 50%; `COc1ccc(C[C@H](NC(=O)OC(C)(C)C)C(=O)N[C@@H](C)C(=O)N[C@@H](CC(C)C)C(=O)c2ccco2)cc1`: above 50%; `COc1ccc(C[C@H](NC(=O)OC(C)(C)C)C(=O)N[C@@H](Cc2ccc(Cl)cc2)C(=O)N[C@@H](CC(C)C)C(=O)c2ccco2)cc1`: above 50%.
Same read-out and setting: with `COc1ccc(C[C@H](NC(=O)[C@H](Cc2ccccc2)NC(=O)c2cnccn2)C(=O)N[C@@H](CC(C)C)C(=O)c2ccco2)cc1` the figure was above 50%.
Consider `COc1ccc(C[C@H](NC(=O)c2cnccn2)C(=O)N[C@@H](Cc2ccc(O)cc2)C(=O)N[C@@H](CC(C)C)C(=O)c2ccco2)cc1`, for which the inhibition was above 50%.
On to `COC[C@H](NC(=O)[C@H](CC(=O)NCCC(C)C)NS(=O)(=O)c1ccc(C)cc1)C(=O)N[C@@H](CC(C)C)C(=O)c1ccco1`, for which the inhibition is above 50%.
`CC(=O)N[C@@H](Cc1ccccc1)C(=O)N[C@@H](Cc1ccc(O)cc1)C(=O)N[C@@H](CC(C)C)C(=O)c1ccco1` came in with an inhibition above 50%.

The target of a further experiment is T2, Proteasome Macropain subunit MB1 (Homo sapiens, UniProt P28074).
T2 sequence (P28074 whole entry): T1 sequence (whole entry)
Briefly: Inhibition of chymotrypsin-like activity of human 20S proteasome beta5 subunit using Suc-LLVY-Glo as substrate incubated for 2 hrs followed by substrate addition and measured for 10 mins by bioluminescent assay.
Details: not given
The method, boiled down: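 Human constitutive 20S proteasome (1 μg/mL) was combined with compound serially diluted in 10 mM HEPES pH 7.6, with final DMSO 1% (v/v). After 2 h at 25 °C, Suc-LLVY-Glo (CT-L), Z-LRR-Glo (T-L) or Z-nLPnLD-Glo (C-L) reagent was added. Luminescence was read over 10 min, and IC50 was taken from inhibition rates.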
For orientation: pIC50 means the negative decadic logarithm of the IC50, by convention in mol/L. Higher therefore signals a low IC50. On to `CC(C)C[C@H](NC(=O)[C@H](C)NC(=O)[C@H](Cc1ccccc1)NC(=O)OCc1ccccc1)C(=O)c1ccco1`, for which the negative-log IC50 (pIC50) was below 4.30.
In turn, `CC(C)C[C@H](NC(=O)[C@H](Cc1ccc(O)cc1)NC(=O)[C@H](Cc1ccc(O)cc1)NC(=O)c1ccc(CO)cc1)C(=O)c1ccco1` gave a pIC50 of 5.34.
As for `Cc1ccc(S(=O)(=O)N[C@@H](Cc2ccccc2)C(=O)N[C@@H](Cc2ccc(O)cc2)C(=O)N[C@@H](CC(C)C)C(=O)c2ccco2)cc1`, the pIC50 was 5.63.
`COc1ccc(C[C@H](NC(=O)[C@H](Cc2ccccc2)NC(=O)c2ccccc2OC)C(=O)N[C@@H](CC(C)C)C(=O)c2ccco2)cc1` showed a negative logarithm of the IC50 (pIC50) below 4.30.
In the case of `COC[C@H](NC(=O)[C@H](Cc1ccccc1)NC(=O)OCc1ccccc1)C(=O)N[C@@H](CC(C)C)C(=O)c1ccco1`, the pIC50 was 5.38.
Still for that read-out and setting: next, `CC(C)C[C@H](NC(=O)[C@H](Cc1ccc(Cl)cc1)NC(=O)[C@H](Cc1ccccc1)NC(=O)OCc1ccccc1)C(=O)c1ccco1`: below 4.30.
`COc1ccc(C[C@H](NC(=O)OC(C)(C)C)C(=O)N[C@@H](C)C(=O)N[C@@H](CC(C)C)C(=O)c2ccco2)cc1` had a pIC50 of 4.92.
`COc1ccc(C[C@H](NC(=O)OC(C)(C)C)C(=O)N[C@@H](Cc2ccc(Cl)cc2)C(=O)N[C@@H](CC(C)C)C(=O)c2ccco2)cc1` showed a negative logarithm of the IC50 (pIC50) of 4.30.
In turn, `COc1ccc(C[C@H](NC(=O)[C@H](Cc2ccccc2)NC(=O)c2cnccn2)C(=O)N[C@@H](CC(C)C)C(=O)c2ccco2)cc1` gave a pIC50 below 4.30.
For the molecule `COc1ccc(C[C@H](NC(=O)c2cnccn2)C(=O)N[C@@H](Cc2ccc(O)cc2)C(=O)N[C@@H](CC(C)C)C(=O)c2ccco2)cc1`, the pIC50 is 5.08.
As for `COC[C@H](NC(=O)[C@H](CC(=O)NCCC(C)C)NS(=O)(=O)c1ccc(C)cc1)C(=O)N[C@@H](CC(C)C)C(=O)c1ccco1`, the pIC50 is below 4.30.
`CC(=O)N[C@@H](Cc1ccccc1)C(=O)N[C@@H](Cc1ccc(O)cc1)C(=O)N[C@@H](CC(C)C)C(=O)c1ccco1` showed a pIC50 of 4.86.
